Assay outcomes (PubChem)
Compounds with a hit are over-represented: about 1.7% of the library has one in this group of screens.
LMPTP inh: blocks human LMPTP phosphatase; AID 651560; hit rate 0.22% among 360,000; inhibition, % at 20 µM; P24666; recombinant LMPTP-A, OMFP fluorogenic substrate, fluorescence intensity;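 active = compounds that cut the enzyme signal by at least half of the control window in the single-dose screen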;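 also: plate controls were DMSO wells with enzyme plus substrate for no effect and substrate without enzyme for full effect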
Target sequence (P24666 whole entry, looked up): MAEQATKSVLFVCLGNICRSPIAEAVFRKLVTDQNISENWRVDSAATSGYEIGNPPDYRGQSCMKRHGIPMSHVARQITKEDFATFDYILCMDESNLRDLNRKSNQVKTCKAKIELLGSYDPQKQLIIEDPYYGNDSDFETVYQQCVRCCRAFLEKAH
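Assay system: LMPTP-A phosphatase enzyme | Input: 0.625 nM enzyme | Also added: Fluorogenic phosphatase substrate OMFP at 400 µM final | Compound dosing: One test concentration per compound, 20 µM, with 3% DMSO overall | Schedule: 50 min enzyme reaction at room temperature, protected from light | Signal: Fluorescence intensity | Benchmarks: no-enzyme and uninhibited controls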
DNMT1 inh: inhibitors of human DNMT1. DNMT1 molecular beacon, Hinp1I cleavage, fluorescence. inhibition (reported as % activation of signal), % at 10 µM. hit rate 0.83% among 360,000. AID 588458; in the data active = inhibition above about 50%
STEP inh: STEP (human) phosphatase inhibition | recombinant STEP, OMFP fluorogenic substrate, fluorescence | inhibition, % at 20 µM | hit rate 0.25% among 360,000;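 active = inhibition at 20 µM, scaled per plate between control wells, above about 37%, limit read from the data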;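 also: 0% = DMSO with enzyme and substrate and 100% = substrate only without enzyme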
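medium = Bis-Tris buffer pH 6.0, 2.5 mM DTT, 0.005% Tween 20 | test system = STEP (striatal-enriched tyrosine phosphatase) enzyme, cell-free | measure = normalized % inhibition | compound dosing = 20 µM, 1% DMSO | also added = 25 µM OMFP | schedule = reaction 20 min, ambient temperature | measured by = fluorescence read at 480 nm ex / 540 nm em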
Scp-1 inhibitor: inhibitors of human Scp-1 phosphatase; Q9GZU7; hit rate 0.88% among 340,000; Recombinant Scp1, phosphopeptide, malachite green phosphate absorbance; inhibition, % at 20 µM; AID 493091;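 active = inhibition above about 50% at 20 µM, limit read from the data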;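 also: plate controls were DMSO wells with enzyme for no effect and wells lacking enzyme for full effect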
Target sequence (Q9GZU7 76-261 limits assumed): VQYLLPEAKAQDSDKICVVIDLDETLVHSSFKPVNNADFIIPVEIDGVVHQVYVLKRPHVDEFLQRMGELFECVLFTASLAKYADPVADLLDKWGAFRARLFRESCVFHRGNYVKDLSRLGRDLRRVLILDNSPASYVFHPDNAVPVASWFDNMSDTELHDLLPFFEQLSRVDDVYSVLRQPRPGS
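Test system: SCP-1 phosphatase catalytic domain, residues 76-261 | Compound dosing: One concentration, 20 µM, with 1.0% DMSO | Schedule: 45 min room-temperature reaction, 5 min colour, 30 min stabiliser | Detection: Absorbance at 630 nm | Read-out basis: % inhibition of SCP-1 phosphate liberation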
SUMO1-SIM PPI: SUMO1-SIM interaction modulation; P63165; SUMO1 binding to a labelled peptide, TR-FRET, 1 h; inhibition, % at 20 µM; hit rate 0.33% among 360,000; AID 602429; in the data active = inhibition above about 37%
Target sequence (P63165 whole entry, looked up): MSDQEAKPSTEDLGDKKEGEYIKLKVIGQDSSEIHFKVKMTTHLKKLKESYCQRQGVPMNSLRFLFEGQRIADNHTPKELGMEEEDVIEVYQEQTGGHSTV
Active calls of the source: *; . = no result given.

SMILES	LMPTP inh	DNMT1 inh	STEP inh	Scp-1 inhibitor	SUMO1-SIM PPI
O=c1c2cc(F)ccc2sn1-c1ccc(F)cc1	-2	-8	2	81*	2
Cc1ccc(-c2cc(C(=O)Nc3sc4c(c3C(=O)NCc3ccco3)CCC4)[nH]n2)c(O)c1	11	-10	2	-4	7
N#C/C(=C\c1ccc(OCc2ccccc2)cc1)C(=O)Nc1ccc(C(=O)O)cc1	.	.	.	85*	.
O=C(COC(=O)CCC(=O)c1ccc(F)cc1)Nc1ccc2[nH]c(=O)[nH]c2c1	0	0	-1	-3	39*
CC(=O)N(CN1C(=O)c2ccccc2C1=O)c1cccc(C)c1	1	-2	-3	-2	-9
COc1ccc(NC(=S)NCc2cccnc2)cc1OC	1	0	-3	-1	0
COCCN1C(=NCCCOC(C)C)N[C@@H](c2ccccc2)C(C(=O)OC)=C1C	-2	3	-2	55*	2
CC(C)CCOc1ncnc2c1sc1nc3c(cc12)CSC(C)(C)C3	0	3	-1	-4	44*
CN1C2=NCCN2C(=O)c2cc(Cl)ccc21	-2	0	1	11	3
O=C(NN1C(=O)/C(=C/C=C/c2ccco2)SC1=S)c1ccccc1O	61*	91*	14	74*	77*
CC1CC(C)CN(C(=O)C2CCC(CNS(=O)(=O)c3ccccc3)CC2)C1 (centres undefined)	-1	0	-4	-10	2
Cn1cc(-c2csc(C(C)(O)c3cccnc3)n2)cn1 (centres undefined)	-2	5	-4	.	-3
c1cc2c(c(CC3CO3)c1CC1CO1)OCCOCCOCCOCCO2 (centres undefined)	-1	5	-2	.	3
CCC(CO)Oc1cc(NC(=O)c2cccc(OC)c2)c2ncn(C(C)C)c2c1 (centres undefined)	0	-25	4	1	61*
CC[n+]1ccccc1/C=C1\Sc2ccc(C)cc2N1C	1	1	-1	79*	-33
O=C1c2nc3ccccn3c2C(=O)N1Cc1ccccc1	1	-11	2	-3	39*
O=C(CSc1ccccn1)NC1CCCc2c1cnn2-c1ccccc1F (centres undefined)	-1	5	0	.	1
CC1=NOC(=O)/C1=C\c1ccc(-c2ccc(Cl)cc2Cl)o1	7	91*	3	9	53*
COc1cc(/C=C(/C#N)C(=O)Nc2ccccc2)c(Br)cc1OCc1ccc(C(=O)O)cc1	1	2	-1	1	3
CC(=O)N1C(=O)c2cccc3cccc(c23)C(=O)N1C(C)=O	.	.	.	1	.
O=C1C(SCCO)=C(SCCO)C(=O)c2ccccc21	22	81*	24	-6	35
CS(=O)(=O)c1ccc(C(=O)OCC(=O)NCc2cccs2)cc1[N+](=O)[O-]	0	71*	22	-3	-13
CC1(C(=O)NCc2cccc(C(F)(F)F)c2)CCN1C1Cc2ccccc2C1 (centres undefined)	1	-4	-1	.	3
CC[C@]12c3[nH]c4cc(CCC(=O)N(C)C)ccc4c3CCN1C(=O)[C@@H](CC(=O)NC(C)(C)C)C[C@@H]2C(=O)N1CCN(C(=O)c2ccco2)CC1	-1	6	2	-1	-3
O=C(Nc1ccncc1NC(=O)c1cccc([N+](=O)[O-])c1)c1cccc([N+](=O)[O-])c1	55*	37	30	9	76*
SMILES	LMPTP inh	DNMT1 inh	STEP inh	Scp-1 inhibitor	SUMO1-SIM PPI
O=c1cc2oc3cc(O)c(O)cc3c(-c3ccccc3O)c-2cc1O	67*	110*	2	31	6
CCOC(=O)c1ccc(NC(=O)C2CC(O)CN2S(=O)(=O)c2ccc(C)cc2)cc1 (centres undefined)	-1	2	-2	-6	42*
CCC(=O)c1ccc(OCC(=O)Nc2nc(-c3cccnc3)cs2)cc1	4	41	12	39	46*
C[C@H](c1ccccc1)N1C[C@@H](COCc2ccccc2)Oc2cc(N3CCC[C@H]3CO)ccc2S1(=O)=O	2	.	.	.	-1
Cc1cc(NS(=O)(=O)c2ccc(NC(=O)COc3cc(C)c(Cl)c(C)c3)cc2)no1	-1	1	3	-12	8
CC(CCCN1CCCC1)Nc1ccnc2cc(Cl)ccc12 (centres undefined)	76*	9	-6	-15	-42
O=[N+]([O-])c1ccc2nc(-c3ccc(Cl)cc3)[nH]c2c1	4	-21	6	-6	0
COCP(=O)(c1ccccc1)c1ccccc1	0	4	-4	-6	5
O=C(COC(=O)c1ccc(-c2cnc3ccccc3n2)cc1)c1ccccc1	-1	9	-2	-10	41*
CCN1/C(=C/c2ccc3cc(C)ccc3[n+]2C)Sc2ccc3sccc3c21	77*	-17	17	45	24
CC1(C)C[C@H]2C3=CCC4[C@@]5(C)CC[C@H](O)[C@](C)(CO)C5CC[C@@]4(C)[C@]3(C)C[C@H]3O[C@@H]1[C@H](O)[C@]32CO (some centres undefined)	-1	5	-3	-4	47*
C=CCN(CC=C)S(=O)(=O)c1ccc(NC(=S)NC(=O)/C=C/c2ccccc2)cc1	4	3	6	-5	63*
CC1CCN(C(=O)CCCC(=O)N2CCC(C)CC2)CC1	-1	2	-2	-6	-3
Oc1ccc(N=C/C=C/c2cccc(Br)c2)cc1-c1nc2ccccc2s1	23	52*	11	3	1
COc1ccc(C(=O)CC(C#N)c2ccc3c(c2)OCO3)cc1OC (centres undefined)	-1	-7	0	.	-1
O=C1C=CC(=O)c2c(O)c(CO)c(CO)c(O)c21	93*	114*	94*	85*	118*
Cc1ccc(S(=O)(=O)n2cc(CO)c3ccccc32)cc1	1	-2	1	-12	4
O=C(O)c1ccc(C[n+]2c(-c3ccccc3)csc2Nc2ccccc2)cc1	0	0	-6	25	1
COc1cccc(CNC(=O)C2CCC(CNS(=O)(=O)c3cccc4cccnc34)CC2)c1 (centres undefined)	-1	0	-1	-7	3
COc1cccc2cc(C(=O)N3CC(C)OC(C)C3)c(=O)oc12 (centres undefined)	-1	1	-2	-5	-6
CC(NC(=O)c1ccccc1F)c1nnc(SCC(=O)NC2CCCC2)n1C (centres undefined)	-1	4	-8	-4	6
Nc1nonc1-n1nnc(C(=O)N/N=C/c2cc(Cl)ccc2O)c1CN1CCCCCC1	0	50*	0	.	7
COc1ccccc1N(Cc1cc(=O)[nH]c2ccccc12)C(=O)C(C)C	1	1	1	-1	-5
